# Source: ChEMBL document CHEMBL4304791, “DABMA: A Derivative of ABMA with Improved Broad-Spectrum Inhibitory Activity of Toxins and Viruses” (ACS Med Chem Lett, 2019)
# Active and inactive are the calls of the source. The calls are words filed in the database; no cut-off is given here.
# Legend:
# L929 [1] = assay: Cytoprotective activity in Pseudomonas aeruginosa exotoxin induced toxicity in mouse L929 cells assessed as protection factor after 18 hrs by liquid scintillation analysis relative to untreated control; assay type: functional
# How it was run: (§1)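 L929 cells were intoxicated with increasing doses of Pseudomonas exotoxin A for 18 h with compound (30 μM) or DMSO present. Protein synthesis was measured; duplicate wells, mean ± SD, one representative experiment (n = 3).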
# Vero [2] = assay: Inhibition of TcsL-induced cytotoxicity against African green monkey Vero cells assessed as reversal of toxin-induced cell rounding at 30 uM in presence of TcsL after 16 hrs by inverted microscopic analysis relative to ABMA; assay type: functional, Chlorocebus sabaeus
# How it was run: (§2)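 Vero cells were given compound (30 μM) or DMSO, then increasing doses of TcdB for 4 h or TcsL for 16 h. Cell rounding was imaged by inverted microscope. Rounded cells were counted and normalised to total Hoechst-counterstained cells (>100 cells per treatment).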
# A549 [3] = assay: Cytoprotection activity against diphtheria toxin-induced cytotoxicity against human A549 cells assessed as effect on protein synthesis incubated for 20 hrs followed by replacement of [14c]-Leucine containing medium and measured after 4 hrs by liquid scintillation analysis; assay type: functional, cell-based
# How it was run: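 A549 cells were incubated with compound and then challenged with increasing DT concentrations. DT cytotoxicity was read as protein synthesis inhibition. Data are mean of duplicate wells ± SD from one representative experiment (n = 3).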
# A549 [4] = assay: Inhibition of diphtheria induced toxicity in human A549 cells assessed as protection factor at 15 uM incubated for 20 hrs followed by replacement of [14c]-Leucine containing medium and measured after 4 hrs by liquid scintillation analysis relative to untreated control; assay type: functional
# How it was run: (§3)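 A549 cells were incubated with Baf A1 (0.15 nM), DABMA (15 μM), both, or DMSO vehicle before DT was added, with the compounds kept present throughout. Toxin protection was read as protein synthesis and expressed as protection factor.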
# A549 [5] = assay: Inhibition of colony formation in human A549 cells assessed as reduction in colony forming unit at 30 to 60 uM incubated for 16 hrs followed by fresh medium supplementation and measured after 7 days by crystal violet-staining based assay; assay type: cell-based; conditions: a549, 16 h
# How it was run: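 Colony-forming assay of A549 cells with compound at 30 or 60 μM, DMSO vehicle, and paclitaxel (5 μM) as positive control; n = 2.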
# HUVEC [6] = assay: Cytoprotection activity in HUVEC assessed as inhibition of diphtheria induced toxicity by measuring protein synthesis at 15 to 60 uM incubated for 20 hrs followed by replacement of [14c]-Leucine containing medium and measured after 4 hrs by liquid scintillation analysis; assay type: functional, cell-based; conditions: Homo sapiens
# Vero [7] = assay: Cytoprotection activity in African green monkey Vero cells assessed as inhibition of diphtheria induced toxicity incubated for 20 hrs followed by replacement of [14c]-Leucine containing medium and measured after 4 hrs by liquid scintillation analysis; assay type: functional, cell-based; conditions: Chlorocebus sabaeus
# PC-3 = assay: Cytoprotection activity in human PC3 cells assessed as inhibition of diphtheria induced toxicity incubated for 20 hrs followed by replacement of [14c]-Leucine containing medium and measured after 4 hrs by liquid scintillation analysis; assay type: functional, cell-based
# A-431 = assay: Cytoprotection activity in human A431 cells assessed as inhibition of diphtheria induced toxicity incubated for 20 hrs followed by replacement of [14c]-Leucine containing medium and measured after 4 hrs by liquid scintillation analysis; assay type: functional, cell-based
# DLD-1 = assay: Cytoprotection activity in human DLD1 cells assessed as inhibition of diphtheria induced toxicity incubated for 20 hrs followed by replacement of [14c]-Leucine containing medium and measured after 4 hrs by liquid scintillation analysis; assay type: functional, cell-based
# A549 [8] = assay: Induction of lysosomal activation in human A549 cells at 30 uM incubated for 2 hrs by LysoTracker Red staining based confocal microscopic analysis; assay type: functional, cell-based
# How it was run: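 A549 cells were pretreated 2 h with compound (30 or 60 μM) or DMSO, then stained with LysoTracker Deep Red (50 nM, 30 min) plus Hoechst. Intensity was read from 3 × 3 fields per well (10,000 cells/well) by imaging reader; mean ± SEM, n = 4; confocal images.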
# A549 [9] = assay: Induction of lysosomal activation in human A549 cells assessed as increase in endosomal volume by measuring Rab7 expression at 30 uM incubated for 6 hrs by immunostaining based confocal microscopic analysis; assay type: functional, cell-based
# How it was run: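 A549 cells were pretreated 6 h with compound or DMSO and immunostained for Rab7, with DAPI nuclei. Confocal imaging; fluorescence quantified in >30 cells (mean ± SEM), unpaired t test versus DMSO.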
# Vero [10] = assay: Inhibition of TcsL-induced cytotoxicity against African green monkey Vero cells assessed as reversal of toxin-induced cell rounding after 16 hrs by inverted microscopic analysis; assay type: functional, cell-based; conditions: Chlorocebus sabaeus; how it was run: as §2
# L929 [11] = assay: Cytoprotective activity in Pseudomonas aeruginosa exotoxin-induced toxicity in mouse L929 cells assessed as protection of protein synthesis after 18 hrs followed by replacement of [14c]-Leucine containing medium and measured after 4 hrs by liquid scintillation analysis by liquid scintillation analysis; assay type: functional, cell-based; how it was run: as §1
# Zaire ebolavirus [12] = assay: Antiviral activity against Zaire EBOV-mayinga expressing GFP infected in human HeLa cells preincubated for 1 hr followed by viral infection after 24 hrs by DAPI-staining based fluorescence assay relative to control; assay type: functional, 1976
# A549 [13] = assay: Inhibition of diphtheria induced toxicity in human A549 cells assessed as protection fold at 30 uM incubated for 20 hrs followed by replacement of [14c]-Leucine containing medium and measured after 4 hrs by liquid scintillation analysis relative to ABMA; assay type: functional
# How it was run: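 Single-concentration screen: 30 μM compound on A549 cells with increasing DT concentrations, read as protein synthesis inhibition. Protection fold was calculated with ABMA as the positive control.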
# Zaire ebolavirus [14] = assay: Potency index, ratio of ABMA EC50 to compound EC50 for antiviral activity against Zaire Ebola virus -Mayinga expressing GFP infected in human HeLa cells; assay type: functional, 1976
# A549 [15] = assay: Induction of lysosomal activation in human A549 cells assessed as increase in endosomal volume by measuring Lamp 1 expression at 30 uM incubated for 6 hrs by immunostaining based confocal microscopic analysis; assay type: functional, cell-based
# A549 [16] = assay: Induction of morphological changes in human A549 cells assessed as change in golgi apparatus at 30 uM incubated for 24 hrs by cyto-painter dye based inverted microscopic method; assay type: functional, cell-based
# A549 [17] = assay: Induction of morphological changes in human A549 cells assessed as change in endoplasmic reticulum at 30 uM incubated for 24 hrs by cyto-painter dye based inverted microscopic method; assay type: functional, cell-based
# Vero [18] = assay: Selectivity index, ratio of CC50 for cytotoxicity against African green monkey Vero cells to EC50 for cytoprotective activity in TcsL-induced cytotoxicity in African green monkey Vero cells; set-up: species or system Chlorocebus sabaeus
# Vero [19] = assay: Selectivity index, ratio of CC50 for cytotoxicity against African green monkey Vero cells to EC50 for cytoprotective activity in TcdB-induced cytotoxicity in African green monkey Vero cells; set-up: species or system Chlorocebus sabaeus
# HeLa = assay: Cytotoxicity against human HeLa cells assessed as reduction in cell viability at >100 uM incubated for 20 hrs by Alamar blue assay; assay type: cell-based
# HUVEC [20] = assay: Cytotoxicity against HUVEC assessed as reduction in cell viability at >100 uM incubated for 20 hrs and measured after 2 hrs by Alamar blue assay; assay type: cell-based; conditions: human
# A549 [21] = assay: Inhibition of diphtheria induced toxicity in human A549 cells assessed as protection factor at 15 uM incubated for 20 hrs in presence of bafilomycin A1 followed by replacement of [14c]-Leucine containing medium and measured after 4 hrs by liquid scintillation analysis relative to untreated control; assay type: functional; how it was run: as §3
# A549 [22] = assay: Cytotoxicity against human A549 cells assessed as reduction in cell viability at 15 uM incubated for 20 hrs in presence of bafilomycin A1; assay type: cell-based; conditions: a549, 20 h
smiles,measurement,setting,value
COc1ccc(Br)cc1CNC12CC3CC(C)(CC(C)(C3)C1)C2,fold change (FC),L929 [1],4.8
same,fold change (FC),Vero [2],5.6
same,EC50,A549 [3],25.7 µM
same,fold change (FC),A549 [4],6.3
same,Activity,A549 [5],Non-Toxic
same,Activity,HUVEC [6],Active
same,Activity,Vero [7],Active
same,Activity,PC-3,Active
same,Activity,A-431,Active
same,Activity,DLD-1,Active
same,Activity,A549 [8],Active
same,Activity,A549 [9],Active
same,EC50,Vero [10],15.8 µM
same,EC50,L929 [11],20.8 µM
same,inhibition (INH),Zaire ebolavirus [12],>50%
same,fold change (FC),A549 [13],18.5
same,Ratio EC50,Zaire ebolavirus [14],6.6
same,Activity,A549 [15],Active
same,Activity,A549 [16],inactive
same,Activity,A549 [17],inactive
same,Ratio CC50/EC50,Vero [18],7.38
same,Ratio CC50/EC50,Vero [19],6.34
same,Activity,HeLa,Toxic
same,Activity,HUVEC [20],Toxic
same,fold change (FC),A549 [21],300
same,Activity,A549 [22],Non-Toxic
